Consider 20 molecules from ChEMBL document CHEMBL1148652, “Design of potent, orally available antagonists of the transient receptor potential vanilloid 1. Structure-activity relationships of 2-piperazin-1-yl-1H-benzimidazoles” (J Med Chem, 2006).

Structures are written as SMILES. Active and inactive are the calls of the source. Where only a bound is given, the exact number is not on record here.

The target in data set [1] is Transient receptor potential cation channel subfamily V member 1 (Rattus norvegicus) (UniProt O35433). The experiment in a line: Antinociceptive activity in po dosed Sprague-Dawley rat assessed as ability to block capsaicin-induced paw flinching. The class given is functional, organism-based. In outline:
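Rats dosed orally, then challenged with intraplantar capsaicin (0.5 µg/[…] per paw) to provoke flinching. Eight animals per group; ED50 taken from dose-response.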

Data set [2] shares this target. The experiment in a line: Antinociceptive activity in Sprague-Dawley rat assessed as reversal of CFA-induced thermal hyperalgesia. Type of data set: functional. In outline: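 Thermal hyperalgesia induced in rats by complete Freund's adjuvant; reversal assessed after oral dosing at 30 mg/kg.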
Data set [3] has as its target T1, Transient receptor potential cation channel subfamily V member 1 (Rattus norvegicus, UniProt O35433). Kind of data set: Antagonist activity against capsaicin-induced 45calcium ion uptake in CHO cells expressing rat TRPV1. The class given is functional, cell-based. Put shortly:
(§1)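 CHO cells recombinantly expressing rat TRPV1; inhibition of 45Ca2+ uptake triggered by capsaicin or by acid, pH 5. Functional IC50 in nM, averaged over at least two independent experiments, each with three replicates per concentration.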

For data set [4], the target named is T1, Transient receptor potential cation channel subfamily V member 1. The experiment in a line: Antagonist activity against acid-induced 45calcium ion uptake in CHO cells expressing rat TRPV1 at pH5. The class given is functional, cell-based. Put shortly:
as §1

A short description of data set [5]: Clearance in Sprague-Dawley rat at 1 mg/kg, iv. Type of data set: ADME, organism-based. On the set-up: dose 1 mg/kg, route intravenous. The settings on record: in vivo.
The nature of data set [6]: Volume of distribution in Sprague-Dawley rat at 1 mg/kg, iv. Type of data set: ADME, organism-based. More on the design: dose 1 mg/kg, route intravenous. Conditions: in vivo, read-out: Vdss.
Data set [7] can be described thus: Elimination half life in Sprague-Dawley rat at 1 mg/kg, iv. Type of data set: ADME, organism-based. Conditions: in vivo. More on the design: dose 1 mg/kg, route intravenous.
The nature of data set [8]: Tmax in Sprague-Dawley rat at 5 mg/kg, po. The class given is ADME, organism-based. More on the design: dose 5 mg/kg, route oral. Conditions: in vivo.
Data set [9] is described as follows: Cmax in Sprague-Dawley rat at 5 mg/kg, po. The settings on record: in vivo. The class given is ADME, organism-based. More on the design: dose 5 mg/kg, route oral.
Data set [10] in a line: Oral bioavailability in Sprague-Dawley rat. The class given is ADME, organism-based. The settings on record: in vivo.

Sequence of Transient receptor potential cation channel subfamily V member 1 (Rattus norvegicus) (O35433 whole entry): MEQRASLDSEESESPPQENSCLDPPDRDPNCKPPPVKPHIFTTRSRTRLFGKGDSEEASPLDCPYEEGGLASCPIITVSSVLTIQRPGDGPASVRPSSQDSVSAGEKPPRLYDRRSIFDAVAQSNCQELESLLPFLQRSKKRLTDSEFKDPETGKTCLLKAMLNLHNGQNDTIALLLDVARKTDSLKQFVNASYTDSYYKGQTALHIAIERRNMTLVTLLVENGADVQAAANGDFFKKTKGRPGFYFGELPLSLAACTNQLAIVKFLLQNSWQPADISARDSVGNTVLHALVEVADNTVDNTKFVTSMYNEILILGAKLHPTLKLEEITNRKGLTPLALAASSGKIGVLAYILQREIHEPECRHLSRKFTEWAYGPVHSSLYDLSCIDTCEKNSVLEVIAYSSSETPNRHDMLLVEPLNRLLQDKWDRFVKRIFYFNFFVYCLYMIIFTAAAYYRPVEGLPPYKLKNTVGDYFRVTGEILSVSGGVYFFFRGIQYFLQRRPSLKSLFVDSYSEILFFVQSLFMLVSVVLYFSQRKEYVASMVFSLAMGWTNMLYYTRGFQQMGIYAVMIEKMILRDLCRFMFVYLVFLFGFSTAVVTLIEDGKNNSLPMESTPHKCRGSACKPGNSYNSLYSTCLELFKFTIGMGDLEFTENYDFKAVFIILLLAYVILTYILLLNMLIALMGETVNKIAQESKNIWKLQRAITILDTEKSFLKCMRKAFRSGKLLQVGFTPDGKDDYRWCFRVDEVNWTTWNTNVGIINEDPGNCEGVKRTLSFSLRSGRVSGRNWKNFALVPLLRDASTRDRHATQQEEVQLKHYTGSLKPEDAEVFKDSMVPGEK
T1 sequence (O35433 whole entry): as above

The ED50 is the midpoint of the dose-response relation. What is called IC50 is the concentration needed to halve the response being measured. In general, clearance refers to the rate of elimination divided by the concentration. A lower clearance goes with inefficient removal. As a reminder, the half-life is the time needed for the level to fall by half in the phase considered. Read a low half-life as fast loss. One may read the Tmax as the time at which the peak concentration occurs. One may read the Cmax as the maximum level reached in the sampled fluid or tissue. By bioavailability is commonly meant the share of a dose that reaches the circulation, judged against a reference dose that is usually intravenous. A high value points to much systemic uptake. `C[C@@H]1CN(c2ncc(C(O)CO)cc2Cl)CCN1c1nc2c(-c3cc(F)c(F)c(F)c3)cc(C(F)(F)F)cc2[nH]1` (mixture of isomers): the ED50 in [1] came out at 8.8 mg/kg. Moreover, in data set [2], the outcome was Active. Further, the IC50 in data set [3] and in data set [4] was 0.0009 µM throughout. This molecule also gave a clearance in data set [5] of 0.27 L/h/kg. Besides, in data set [6], the Vd is 1.89 L/kg. Moreover, in data set [7], the half-life was 5.6 h. Also, the Tmax in data set [8] is 4 h. Besides, the peak level in data set [9] (Cmax) was 0.617 µg/mL. This molecule came in with a bioavailability in [10] of 17%.
Regarding `Fc1cc(-c2cc(C(F)(F)F)cc3[nH]c(N4CCN(c5ncccc5C(F)(F)F)CC4)nc23)cc(F)c1F`, the IC50 stood at 0.033 µM in data set [3] and 0.026 µM in data set [4].
On the same counts, the results for `C[C@@H]1CN(c2ncc(CO)cc2C(F)(F)F)CCN1c1nc2c(-c3cc(F)c(F)c(F)c3)cc(C(F)(F)F)cc2[nH]1` are 0.0014 µM and 0.0007 µM.
The matching figures for `FC(F)(F)c1ccc(N2CCN(c3nc4cc(C(F)(F)F)ccc4[nH]3)CC2)nc1`: 11.3 µM and above 40 µM.
Take `C[C@@H]1CN(c2ncc(CO)cc2Cl)CCN1c1nc2cc(C(F)(F)F)cc(NC(=O)OC(C)(C)C)c2[nH]1`: the IC50 in data set [3] came to 0.0021 µM; in [4], 0.0011 µM.
For `FC(F)(F)c1cc(-c2ccncc2)c2[nH]c(N3CCN(c4ncccc4C(F)(F)F)CC3)nc2c1`, the IC50 in [3] is 0.267 µM; in data set [4] it was 0.188 µM.
Regarding `FC(F)(F)c1cc(/C=C/c2ccccc2)c2[nH]c(N3CCN(c4ncccc4C(F)(F)F)CC3)nc2c1`, the IC50 in data set [3] worked out at 0.185 µM; in data set [4] it was 0.14 µM.
On the same counts, the results for `FC(F)(F)c1ccc2[nH]c(N3CCN(c4ccncc4C(F)(F)F)CC3)nc2c1` are 2.38 µM and 2.85 µM.
On the same counts, the results for `CNC(=O)c1cnc(N2CCN(c3nc4ccc(C(F)(F)F)cc4[nH]3)CC2)c(Cl)c1` are 0.493 µM and above 40 µM.
Consider `FC(F)(F)c1cc(C(F)(F)F)c2[nH]c(N3CCN(c4ncccc4C(F)(F)F)CC3)nc2c1`, for which the IC50 came to 0.325 µM in [3] and 0.12 µM in data set [4].
As to `N#Cc1ccc2[nH]c(N3CCN(c4ncccc4C(F)(F)F)CC3)nc2c1`, the results for the IC50 in data set [3] and in data set [4] were 3.3 µM and above 4 µM, respectively.
Take `FC(F)(F)c1cc(Br)c2nc(N3CCN(c4ncccc4C(F)(F)F)CC3)[nH]c2c1`: the results for the IC50 in data set [3] and in data set [4] were 0.131 µM and 0.074 µM, respectively.
With `FC(F)(F)c1ccc2[nH]c(N3CCN(c4cccc(C(F)(F)F)n4)CC3)nc2c1`, the IC50 in data set [3] and in data set [4] was above 40 µM throughout.
For `COC(=O)c1cnc(N2CCN(c3nc4c(-c5cc(F)c(F)c(F)c5)cc(C(F)(F)F)cc4[nH]3)[C@H](C)C2)c(Cl)c1`, the IC50 in data set [3] and in data set [4] was 0.0003 µM in each case.
In the case of `CC(C)(C)c1ccc2[nH]c(N3CCN(c4ncccc4C(F)(F)F)CC3)nc2c1`, the figures for the IC50 in data set [3] and in [4] were 0.183 µM and 0.282 µM, respectively.
On the same counts, the results for `COc1ccc(-c2cc(C(F)(F)F)cc3[nH]c(N4CCN(c5ncccc5C(F)(F)F)CC4)nc23)cn1` are 0.111 µM and 0.099 µM.
With `Fc1ccc2[nH]c(N3CCN(c4ncccc4C(F)(F)F)CC3)nc2c1`, the IC50 in [3] and in data set [4] was above 4 µM throughout.
Take `FC(F)(F)c1cc(N2CCOCC2)c2[nH]c(N3CCN(c4ncccc4C(F)(F)F)CC3)nc2c1`: the IC50 in data set [3] came to 0.05 µM; in [4], 0.095 µM.
The matching figures for `Nc1ccc(-c2cc(C(F)(F)F)cc3[nH]c(N4CCN(c5ncccc5C(F)(F)F)CC4)nc23)cc1`: 1.9 µM and 0.308 µM.
On the same counts, the results for `FC(F)(F)c1cnc2nc(N3CCN(c4ncccc4C(F)(F)F)CC3)[nH]c2c1` are 1.55 µM and 0.884 µM.
